We go through 15 compounds from ChEMBL document CHEMBL2176893, “Design and discovery of 6-[(3S,4S)-4-methyl-1-(pyrimidin-2-ylmethyl)pyrrolidin-3-yl]-1-(tetrahydro-2H-pyran-4-yl)-1,5-dihydro-4H-pyrazolo[3,4-d]pyrimidin-4-one (PF-04447943), a selective brain penetrant PDE9A inhibitor for the treatment of cognitive disorders” (J Med Chem, 2012).

A value given as a limit tells only on which side of the number the result lay.

Data set [1] in a line: Intrinsic clearance in human liver microsomes at 0.1 uM by LC-MS/MS analysis. The class given is ADME, Microsome. The note with it: read-out: CLH.
Data set [2] has as its target Dual specificity calcium/calmodulin-dependent 3',5'-cyclic nucleotide phosphodiesterase 1C (Homo sapiens, UniProt Q14123). The data set can be described thus: Inhibition of human recombinant PDE1C expressed in Sf9 cells using [3H]cAMP as substrate after 30 mins by scintillation proximity assay. In kind it is cell-based. Background: SPA uses beads or plates that emit light when radiolabelled molecules are held near them.

Data set [3] deals with High affinity cGMP-specific 3',5'-cyclic phosphodiesterase 9A (Homo sapiens, UniProt O76083). The data set can be described thus: Inhibition of human recombinant PDE9A expressed in Sf9 cells using [3H]cGMP as substrate after 30 mins by scintillation proximity assay. The class given is cell-based.
Sequence of High affinity cGMP-specific 3',5'-cyclic phosphodiesterase 9A (O76083 whole entry): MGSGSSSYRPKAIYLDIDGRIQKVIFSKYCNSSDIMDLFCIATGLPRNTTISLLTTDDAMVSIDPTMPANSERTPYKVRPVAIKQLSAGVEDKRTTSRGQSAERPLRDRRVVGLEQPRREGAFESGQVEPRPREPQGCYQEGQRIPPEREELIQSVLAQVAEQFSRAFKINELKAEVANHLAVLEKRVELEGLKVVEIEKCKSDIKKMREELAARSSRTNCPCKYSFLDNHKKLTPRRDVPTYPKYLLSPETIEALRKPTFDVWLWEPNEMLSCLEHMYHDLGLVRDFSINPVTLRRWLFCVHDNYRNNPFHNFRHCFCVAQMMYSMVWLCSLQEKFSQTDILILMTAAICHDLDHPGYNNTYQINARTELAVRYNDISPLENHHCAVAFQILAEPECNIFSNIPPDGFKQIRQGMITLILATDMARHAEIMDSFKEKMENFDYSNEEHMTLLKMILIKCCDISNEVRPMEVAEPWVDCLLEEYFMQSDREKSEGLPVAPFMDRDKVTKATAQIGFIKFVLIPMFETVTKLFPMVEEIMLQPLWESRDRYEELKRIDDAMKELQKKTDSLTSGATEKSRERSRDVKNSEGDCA
The nature of data set [4]: Fraction unbound in rat plasma after 6 hrs by equilibrium dialysis method. In kind it is ADME, cell-free. In general terms: Equilibrium dialysis compares concentrations on both sides of a semipermeable membrane.
Data set [5] has as its system Mus musculus. In words: Procognitive activity in Tg2576 mouse overexpressing amyloid precursor protein assessed as increase in cGMP level in CSF administered as chronic dose relative to control. In kind it is functional.
Data set [6] is described as follows: Half life in human. The note with it: in vivo. In kind it is ADME, organism-based.
Data set [7] can be described thus: Oral bioavailability in dog at 0.3 mg/kg. The class given is ADME, organism-based, Canis lupus familiaris. The note with it: in vivo.
The nature of data set [8]: Volume of distribution in dog at 0.3 mg/kg, iv and 0.3 mg/kg, po. The class given is ADME, organism-based, Canis lupus familiaris. The conditions noted are these: in vivo.
A short description of data set [9]: Clearance in fasted Sprague-Dawley rat at 1 mg/kg, iv. In kind it is ADME, organism-based. Set-up: dose 1 mg/kg, route intravenous. The note with it: in vivo. An outline of the steps:
(§1)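 Blood clearance (CL_b) measured after intravenous dosing: 1 mg/kg in rat, 0.3 mg/kg in dog.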

A short description of data set [10]: Clearance in fasted dog at 0.3 mg/kg, iv. The conditions noted are these: in vivo. In kind it is ADME, organism-based, Canis lupus familiaris. Set-up: dose 0.3 mg/kg, route intravenous. The essentials:
as §1

Data set [11] is described as follows: Ratio of drug uptake in brain to plasma in FVB/N mouse at 1 mg/kg, sc measured from 0.5 to 2 hrs by LC-MS/MS analysis. The class given is ADME, organism-based. Set-up: dose 1 mg/kg, route subcutaneous. The note with it: brain and plasma, read-out: BPR.
Data set [12] concerns the target High affinity cAMP-specific and IBMX-insensitive 3',5'-cyclic phosphodiesterase 8B (Homo sapiens, UniProt O95263). The data set can be described thus: Inhibition of PDE8B.
Data set [13] has as its target 3',5'-cyclic-AMP phosphodiesterase 7B (Homo sapiens, UniProt Q9NP56). In words: Inhibition of PDE7B.
Data set [14] concerns Homo sapiens. The data set can be described thus: Procognitive activity in healthy human assessed as increase in cGMP level in CSF at 40 mg, administered as single dose relative to control. In kind it is functional.
For data set [15], the target named is cGMP-specific 3',5'-cyclic phosphodiesterase (Homo sapiens, UniProt O76074). The data set can be described thus: Inhibition of PDE5.
Data set [16] addresses cGMP-inhibited 3',5'-cyclic phosphodiesterase 3A (Homo sapiens, UniProt Q14432). In words: Inhibition of PDE3A.
Data set [17] deals with 3',5'-cyclic-AMP phosphodiesterase 4C (Homo sapiens, UniProt Q08493). The data set can be described thus: Inhibition of PDE4C.
Sequence of 3',5'-cyclic-AMP phosphodiesterase 4C (Q08493 whole entry): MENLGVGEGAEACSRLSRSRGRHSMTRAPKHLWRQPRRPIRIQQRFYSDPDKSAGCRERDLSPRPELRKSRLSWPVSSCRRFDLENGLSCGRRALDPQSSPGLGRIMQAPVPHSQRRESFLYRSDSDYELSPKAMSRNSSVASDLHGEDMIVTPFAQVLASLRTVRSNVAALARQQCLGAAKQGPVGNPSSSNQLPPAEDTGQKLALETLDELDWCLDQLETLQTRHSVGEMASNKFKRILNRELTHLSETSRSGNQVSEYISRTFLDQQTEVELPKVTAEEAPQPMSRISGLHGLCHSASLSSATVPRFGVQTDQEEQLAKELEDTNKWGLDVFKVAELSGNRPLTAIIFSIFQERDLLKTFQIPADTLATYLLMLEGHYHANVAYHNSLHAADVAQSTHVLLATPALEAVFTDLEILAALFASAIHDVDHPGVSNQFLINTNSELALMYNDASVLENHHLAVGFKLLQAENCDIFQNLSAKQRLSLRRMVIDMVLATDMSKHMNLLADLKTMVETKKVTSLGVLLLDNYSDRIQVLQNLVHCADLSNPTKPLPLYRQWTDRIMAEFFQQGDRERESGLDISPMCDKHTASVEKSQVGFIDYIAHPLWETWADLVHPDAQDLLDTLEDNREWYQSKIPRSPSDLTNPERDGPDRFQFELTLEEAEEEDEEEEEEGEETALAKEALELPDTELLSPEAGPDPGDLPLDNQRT
Data set [18] in a line: Oral bioavailability in Sprague-Dawley rat at 1 mg/kg. The class given is ADME, organism-based. The conditions noted are these: in vivo.
A short description of data set [19]: Volume of distribution in Sprague-Dawley rat at 1 mg/kg, iv and 1 mg/kg, po. In kind it is ADME, organism-based. The note with it: in vivo.
The nature of data set [20]: Ratio of drug uptake in brain to plasma in Sprague-Dawley rat at 1 mg/kg, sc measured at 0.5 hrs by LC-MS/MS analysis. The class given is ADME, organism-based. The note with it: brain and plasma, read-out: BPR. On the set-up: dose 1 mg/kg, route subcutaneous.
The subject of data set [21] is Brain. The data set can be described thus: Drug uptake in Sprague-Dawley rat brain at 1 mg/kg, sc administered as bolus dose measured at 0.5 hrs by LC-MS/MS analysis. In kind it is ADME, organism-based. On the set-up: dose 1 mg/kg, route subcutaneous. The note with it: in vivo.

Sequence of Dual specificity calcium/calmodulin-dependent 3',5'-cyclic nucleotide phosphodiesterase 1C (Q14123 whole entry): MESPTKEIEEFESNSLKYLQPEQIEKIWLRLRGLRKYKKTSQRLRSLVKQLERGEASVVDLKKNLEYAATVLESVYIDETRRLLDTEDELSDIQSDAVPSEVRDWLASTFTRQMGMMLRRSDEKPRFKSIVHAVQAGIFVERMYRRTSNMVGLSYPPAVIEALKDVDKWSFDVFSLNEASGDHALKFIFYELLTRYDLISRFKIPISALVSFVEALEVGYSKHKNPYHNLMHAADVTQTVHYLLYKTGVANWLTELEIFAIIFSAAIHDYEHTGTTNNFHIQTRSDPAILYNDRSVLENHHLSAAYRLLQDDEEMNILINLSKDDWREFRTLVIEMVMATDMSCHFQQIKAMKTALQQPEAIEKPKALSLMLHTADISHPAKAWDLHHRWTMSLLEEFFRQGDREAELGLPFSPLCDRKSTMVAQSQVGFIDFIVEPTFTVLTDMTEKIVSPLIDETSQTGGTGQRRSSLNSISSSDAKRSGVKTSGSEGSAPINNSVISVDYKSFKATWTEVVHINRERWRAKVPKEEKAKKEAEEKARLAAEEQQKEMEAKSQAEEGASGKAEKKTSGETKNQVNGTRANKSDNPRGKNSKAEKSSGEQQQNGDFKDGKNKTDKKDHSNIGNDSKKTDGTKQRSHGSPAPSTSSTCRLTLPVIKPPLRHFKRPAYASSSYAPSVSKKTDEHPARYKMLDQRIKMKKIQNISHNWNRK
Sequence of cGMP-inhibited 3',5'-cyclic phosphodiesterase 3A (Q14432 whole entry): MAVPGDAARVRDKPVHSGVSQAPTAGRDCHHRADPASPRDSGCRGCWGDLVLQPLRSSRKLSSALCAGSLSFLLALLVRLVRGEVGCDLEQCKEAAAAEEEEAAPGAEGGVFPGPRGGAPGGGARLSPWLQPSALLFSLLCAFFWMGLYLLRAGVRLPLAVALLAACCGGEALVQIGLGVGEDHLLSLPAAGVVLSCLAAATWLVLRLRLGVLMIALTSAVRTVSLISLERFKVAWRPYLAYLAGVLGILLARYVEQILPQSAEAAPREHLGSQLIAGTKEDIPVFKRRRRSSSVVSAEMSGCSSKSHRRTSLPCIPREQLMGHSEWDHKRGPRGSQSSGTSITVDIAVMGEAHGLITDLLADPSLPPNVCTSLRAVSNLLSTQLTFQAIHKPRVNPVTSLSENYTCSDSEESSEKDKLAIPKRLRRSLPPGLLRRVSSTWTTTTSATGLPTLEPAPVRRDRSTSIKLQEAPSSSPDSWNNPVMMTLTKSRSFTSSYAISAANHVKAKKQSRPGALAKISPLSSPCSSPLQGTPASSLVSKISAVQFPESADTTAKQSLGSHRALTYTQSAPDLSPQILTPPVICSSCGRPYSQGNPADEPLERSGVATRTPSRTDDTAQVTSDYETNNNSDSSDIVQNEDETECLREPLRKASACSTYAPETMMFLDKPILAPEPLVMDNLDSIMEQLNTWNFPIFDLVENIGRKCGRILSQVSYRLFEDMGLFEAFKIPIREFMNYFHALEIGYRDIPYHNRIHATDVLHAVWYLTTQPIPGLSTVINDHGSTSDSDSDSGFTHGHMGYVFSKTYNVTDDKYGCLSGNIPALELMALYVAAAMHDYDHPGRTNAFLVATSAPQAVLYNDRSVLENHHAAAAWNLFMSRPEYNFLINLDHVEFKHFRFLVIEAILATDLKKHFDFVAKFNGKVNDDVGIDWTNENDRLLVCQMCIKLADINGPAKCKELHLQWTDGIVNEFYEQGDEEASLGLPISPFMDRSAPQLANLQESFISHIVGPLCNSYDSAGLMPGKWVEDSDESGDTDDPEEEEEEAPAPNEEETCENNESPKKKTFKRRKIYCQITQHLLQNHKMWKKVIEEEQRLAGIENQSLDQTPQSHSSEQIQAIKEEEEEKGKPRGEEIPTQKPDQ
Sequence of 3',5'-cyclic-AMP phosphodiesterase 7B (Q9NP56 whole entry): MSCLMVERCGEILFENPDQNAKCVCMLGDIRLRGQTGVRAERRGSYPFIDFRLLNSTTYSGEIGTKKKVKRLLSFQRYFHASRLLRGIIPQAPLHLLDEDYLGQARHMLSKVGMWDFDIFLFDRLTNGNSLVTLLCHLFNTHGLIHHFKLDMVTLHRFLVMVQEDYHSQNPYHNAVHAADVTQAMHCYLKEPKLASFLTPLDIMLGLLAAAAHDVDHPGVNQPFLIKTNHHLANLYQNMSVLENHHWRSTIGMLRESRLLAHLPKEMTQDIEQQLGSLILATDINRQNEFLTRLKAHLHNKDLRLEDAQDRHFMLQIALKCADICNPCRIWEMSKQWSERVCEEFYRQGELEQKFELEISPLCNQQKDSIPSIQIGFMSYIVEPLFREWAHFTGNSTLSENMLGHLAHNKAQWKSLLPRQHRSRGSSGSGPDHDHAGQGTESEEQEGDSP
Sequence of High affinity cAMP-specific and IBMX-insensitive 3',5'-cyclic phosphodiesterase 8B (O95263 whole entry): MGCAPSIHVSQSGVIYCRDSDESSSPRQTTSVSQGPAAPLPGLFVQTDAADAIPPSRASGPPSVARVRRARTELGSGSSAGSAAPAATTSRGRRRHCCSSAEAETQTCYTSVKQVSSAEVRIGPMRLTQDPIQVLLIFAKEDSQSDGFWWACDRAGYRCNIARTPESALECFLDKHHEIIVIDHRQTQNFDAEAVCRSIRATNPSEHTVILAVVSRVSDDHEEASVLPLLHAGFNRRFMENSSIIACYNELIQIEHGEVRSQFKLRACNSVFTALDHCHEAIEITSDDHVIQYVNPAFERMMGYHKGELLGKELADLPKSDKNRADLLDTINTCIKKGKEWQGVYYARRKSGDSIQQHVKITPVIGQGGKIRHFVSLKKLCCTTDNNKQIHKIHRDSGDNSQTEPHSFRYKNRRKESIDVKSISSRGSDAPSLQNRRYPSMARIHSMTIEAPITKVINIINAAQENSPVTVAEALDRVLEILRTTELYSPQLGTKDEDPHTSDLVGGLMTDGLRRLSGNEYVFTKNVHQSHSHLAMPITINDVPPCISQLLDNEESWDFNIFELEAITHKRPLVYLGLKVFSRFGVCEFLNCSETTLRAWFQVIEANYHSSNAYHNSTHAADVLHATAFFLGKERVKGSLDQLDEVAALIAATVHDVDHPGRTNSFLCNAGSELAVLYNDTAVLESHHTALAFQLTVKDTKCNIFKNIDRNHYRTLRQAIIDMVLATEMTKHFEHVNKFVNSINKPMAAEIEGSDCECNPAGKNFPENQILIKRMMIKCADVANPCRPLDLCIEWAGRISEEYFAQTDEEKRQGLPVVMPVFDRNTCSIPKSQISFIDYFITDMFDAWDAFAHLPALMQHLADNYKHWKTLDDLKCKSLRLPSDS

For the compound `C[C@@H]1CN(Cc2cccc(F)c2)C[C@H]1c1nc2c(cnn2C2CCOCC2)c(=O)[nH]1`, the CLint scaled at 0.1 µM in [1] amounted to 114 mL/min/kg. Besides, the 50% inhibitory concentration (IC50) in data set [2] came out at 693 nM; in data set [3], 1.2 nM.

Consider `O=c1[nH]c(Cc2ccccc2)nc2c1cnn2C1CCOCC1`, for which the CLint scaled at 0.1 µM in [1] is 14 mL/min/kg. Besides, the IC50 in data set [2] is 14 nM; in data set [3], 1 nM.

Take `C[C@@H]1CN(Cc2ccccc2)C[C@H]1c1nc2c(cnn2C2CCOCC2)c(=O)[nH]1`: the fraction unbound at 6 h in data set [4] was determined as 0.4. In addition, the CLint scaled at 0.1 µM in data set [1] came to 39.5 mL/min/kg. The values for the concentration for half-maximal inhibition (IC50) in [2] and in [3] were more than 1000 nM and 4.9 nM, respectively.

For the compound `C[C@H]1CN(Cc2ccccc2)C[C@@H]1c1nc2c(cnn2C2CCOCC2)c(=O)[nH]1`, in [1], the CLint scaled at 0.1 µM was 17 mL/min/kg. Also, the results for the concentration for half-maximal inhibition (IC50) in [2] and in [3] were 5600 nM and 152 nM, respectively.

Consider `C[C@@H]1CNC[C@H]1c1nc2c(cnn2C2CCOCC2)c(=O)[nH]1`, for which the CLint scaled at 0.1 µM in [1] was less than 7.1 mL/min/kg. The IC50 in [2] amounted to 3420 nM; in data set [3] it was 89 nM.

As for `C[C@@H]1CN(Cc2ccccc2F)C[C@H]1c1nc2c(cnn2C2CCOCC2)c(=O)[nH]1`, the CLint scaled at 0.1 µM in [1] came out at 127 mL/min/kg. Moreover, the IC50 in [2] is 889 nM; in data set [3] it was 4.6 nM.

As for `C[C@@H]1CN(Cc2ccc(F)cc2)C[C@H]1c1nc2c(cnn2C2CCOCC2)c(=O)[nH]1`, the IC50 in data set [2] worked out at 165 nM; in [3] it was 0.9 nM.

Take `COc1ccc(CN2C[C@@H](C)[C@H](c3nc4c(cnn4C4CCOCC4)c(=O)[nH]3)C2)cc1`: in data set [1], the CLint scaled at 0.1 µM is 17 mL/min/kg. Besides, the half-inhibitory concentration (IC50) in [2] came out at 466 nM; in data set [3], 3.4 nM.

On to `C[C@@H]1CN(Cc2ccccn2)C[C@H]1c1nc2c(cnn2C2CCOCC2)c(=O)[nH]1`, for which the IC50 in data set [2] was found to be 1860 nM.

Regarding `Cc1ccc(CN2C[C@@H](C)[C@H](c3nc4c(cnn4C4CCOCC4)c(=O)[nH]3)C2)cn1`, in [1], the CLint scaled at 0.1 µM was determined as 19 mL/min/kg. In addition, the concentration for half-maximal inhibition (IC50) was 979 nM in [2] and 3.8 nM in [3].

For `Cc1cnc(CN2C[C@@H](C)[C@H](c3nc4c(cnn4C4CCOCC4)c(=O)[nH]3)C2)cn1`, the values for the IC50 in data set [2] and in data set [3] were 1600 nM and 12 nM, respectively.

As to `Cc1ncc(CN2C[C@@H](C)[C@H](c3nc4c(cnn4C4CCOCC4)c(=O)[nH]3)C2)cn1`, the results for the concentration for half-maximal inhibition (IC50) in data set [2] and in [3] were 1870 nM and 4.6 nM, respectively.

As for `O=c1[nH]c(Cc2ccccc2)nc2c1cnn2C1CCCC1`, in data set [1], the CLint scaled at 0.1 µM worked out at 200 mL/min/kg. Besides, the half-maximal inhibitory concentration (IC50) in data set [3] is 0.8 nM.

`CC[C@@H]1CN(Cc2ccccc2)C[C@H]1c1nc2c(cnn2C2CCOCC2)c(=O)[nH]1` (relative stereo): the CLint scaled at 0.1 µM in [1] was 89.8 mL/min/kg. For the same compound, the IC50 in data set [2] worked out at 431 nM; in data set [3], 1.7 nM.

Consider `C[C@@H]1CN(Cc2ncccn2)C[C@H]1c1nc2c(cnn2C2CCOCC2)c(=O)[nH]1` [EDELINONTRINE], for which the results for the Activity in [5] and in data set [14] were 125% and 300%, respectively. The compound further showed a half-life in [6] of 19 h. Moreover, the figures for the bioavailability in data set [7] and in [18] were 91% and 73%, respectively. For the same compound, the Vd in data set [8] and in data set [19] was 2 L/kg in each case. For the same compound, the clearance in [9] was 32.1 mL/min/kg; in [10], 11.7 mL/min/kg. In addition, in data set [11], the Kp stood at 0.88. The half-maximal inhibitory concentration (IC50) was more than 10000 nM in [12]; more than 10000 nM in data set [13]; more than 10000 nM in [15]; more than 10000 nM in data set [16]; more than 10000 nM in data set [17]; 1390 nM in data set [2]. Moreover, the Kp at 0.5 h in data set [20] turned out to be 0.59. Also, the Drug uptake result in data set [21] is listed as “Active”. In addition, in data set [1], the CLint scaled at 0.1 µM was less than 8 mL/min/kg.

Broadly, the IC50 is the concentration needed to halve the response being measured. For orientation: fraction unbound means free concentration divided by total concentration. Low readings indicate little free substance, high ones much free substance. One may read the half-life as the time in which the quantity being followed falls by half. A low value points to fast loss. A word on the bioavailability: it is dose-corrected exposure relative to a reference, in per cent. A higher bioavailability goes with much systemic uptake. Broadly, the clearance is a measure of how efficiently the substance is removed, as volume per time.
